Source: PubChem BioAssay (Broad Institute)
SR-BI HDL uptake: mouse SR-BI HDL lipid transfer inhibition; Q61009; ldlA[mSR-BI] CHO cells, DiI-HDL uptake fluorescence, 3 h; inhibition, % at 12.5 µM; hit rate 0.96% among 320,000;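 active = mean replicate inhibition of at least 70% and a set share of replicates each scoring 70 or more; inconclusive = meets just one of the two criteria; inactive = fails both criteria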
Target sequence (Q61009 whole entry, looked up): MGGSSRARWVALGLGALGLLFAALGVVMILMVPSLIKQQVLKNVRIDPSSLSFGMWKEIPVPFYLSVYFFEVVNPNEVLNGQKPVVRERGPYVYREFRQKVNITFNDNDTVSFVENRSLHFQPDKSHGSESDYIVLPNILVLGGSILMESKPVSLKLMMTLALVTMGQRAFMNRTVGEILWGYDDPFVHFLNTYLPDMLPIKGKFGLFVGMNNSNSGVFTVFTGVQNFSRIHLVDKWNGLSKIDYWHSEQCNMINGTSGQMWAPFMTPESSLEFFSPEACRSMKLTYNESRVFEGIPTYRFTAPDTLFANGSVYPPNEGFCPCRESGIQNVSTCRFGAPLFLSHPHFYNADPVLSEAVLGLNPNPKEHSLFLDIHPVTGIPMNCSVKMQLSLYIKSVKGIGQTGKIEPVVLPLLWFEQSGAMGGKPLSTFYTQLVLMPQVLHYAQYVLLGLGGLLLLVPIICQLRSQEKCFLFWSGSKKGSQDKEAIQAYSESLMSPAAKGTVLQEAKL
SR-BI DiI-HDL act: activators of SR-BI mediated HDL lipid uptake; CHO ldlA[mSR-BI] cells, DiI-HDL uptake fluorescence, 3 h; 100 = double the neutral-control signal; activation, % at 12.5 µM; hit rate 0.096% among 320,000;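 active = mean replicate activation of at least 60% and every replicate at or above 60%; inconclusive = mean or all-replicate condition met, but not both; inactive = mean below 60% and not all replicates reaching 60%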
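Assay system: CHO ldlA[mSR-BI] cells, LDL receptor-null, SR-BI overexpressing; medium: Ham's F12 with 0.5% BSA, HEPES 25 mM, pH 7.4; also added: DiI-HDL 10 µg/mL; timing: 3 h uptake period with compound, 37 °C; signal: DiI fluorescence, bottom read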
Wnt bcat act: activates Wnt/beta-catenin signaling in a reporter cell assay | AID 743398 | hit rate 1.2% among 300,000 | activation, % at 9.35 µM | activator, plate reader; in the data active = activation above about 30%, passing the limit was not always enough; inconclusive = no clear call, values can overlap the other calls
HSF-1 act: increases HSF-1 driven luciferase reporter signal; NIH3T3-HGL HSF-1 luciferase reporter, MG132, 8 h; 100% = twice DMSO control signal; activation, % at 9 µM; hit rate 1.7% among 300,000; AID 504408;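 active = mean replicate activation of at least 50% with a set share of replicates each reaching 50%; inconclusive = only one of those two conditions met; inactive = mean below 50% and too few replicates reaching it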
MITF act: activators of MITF-driven TRPM1 promoter activity in SK-MEL-5 cells | SK-MEL-5 TRPM1-promoter luciferase, 24 h; % of positive control, neutral wells = 0 | activation, % at 12.5 µM | hit rate 0.75% among 300,000;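 active = mean activation of at least 80% with every replicate also reaching 80%; inconclusive = mean reaches 80% but some replicate falls short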
Hits are given with their value; - = inactive; ? = inconclusive; . = no result given. Compounds with a hit are over-represented: about 3.6% of the library has one in this group of screens.

SMILES	SR-BI HDL uptake	SR-BI DiI-HDL act	Wnt bcat act	HSF-1 act	MITF act
CC1CCN(C(=O)c2cc3ccccc3cc2O)CC1	-	-	-	-	-
N#CCc1nc2ccccc2c(=O)[nH]1	-	-	-	65	-
CCOC(=O)CNc1ncc(C(F)(F)F)cc1Cl	-	-	-	-	-
Nc1nnnn1CC(=O)N/N=C/c1cccs1	-	-	-	-	-
CCOC(=O)c1ccc(-c2ccc(/C=N/NC(=O)c3cncc(Br)c3)o2)cc1	.	.	-	-	.
COC(=O)[C@]12CCCCC=C1N(Cc1ccc3c(c1)OCO3)C(=O)[C@H](CC(=O)NCc1cccc3ccccc13)C2	.	.	-	.	.
CCc1ccc(C(=O)Nc2cc3c(cc2Cl)OCCCO3)cc1	.	.	.	?	109
Brc1ccc(-n2cnc(-c3ccccc3)c2)cc1	-	-	45	78	-
O=C(N/N=C/c1ccccc1O)c1cccc(C(F)(F)F)c1	136	-	.	-	-
O=C(O)c1ccc(/C=N/Nc2nc3ccccc3[nH]2)cc1	.	.	-	-	-
CCc1ccc(NC(=O)CCCOc2cc(=O)n(C)c3ccccc23)cc1	.	.	-	.	.
CC(=O)c1cccc([N+](=O)[O-])c1	-	-	-	.	-
CCCC(CCC(=O)Nc1nccs1)C(=O)O (stereo not given)	-	-	-	52.7	-
N#C/C(=C\c1ccc(OCc2ccc(Cl)cc2)cc1)C(=O)Nc1cccc(C(=O)O)c1	-	-	-	120	-
Nc1nc2ccccc2n1/N=C/c1cccnc1	-	-	.	-	-
CCOC(=O)[C@]12CCC=C1N(Cc1cccc3ccccc13)C(=O)[C@H](CC(=O)N1CCSCC1)C2	.	.	-	.	.
N#Cc1cc2cc3c(cc2nc1Cl)OCCO3	.	.	-	.	.
Nc1ccc(C(=O)N/N=C\c2cc(N=Nc3cccc4ccccc34)ccc2O)cc1	122	-	-	-	.
COc1ccc(OC)c(-c2cc(C(=O)Nc3cc(C)n(Cc4ccc(Cl)cc4)n3)no2)c1	89.0	-	-	-	-
Cc1cccc(COc2ccc(/C=N/NC(=O)c3nnn(-c4nonc4N)c3CN3CCCCC3)cc2)c1	-	-	-	-	-
CCCNC(=O)N(C)C[C@@H]1Oc2cc(Br)ccc2S(=O)(=O)N([C@@H](C)CO)C[C@H]1C	.	.	-	.	.
CC(C)(C)c1nc(SCC(=O)Nc2ccc3c(c2)OCCO3)c2ccccc2n1	-	-	-	-	-
CC1=C(C(=O)N2CCOCC2)CC(CC(=O)NC(c2ccccc2)c2ccccc2)C(=O)N1Cc1ccc(F)cc1 (stereo not given)	.	.	-	.	.
COCCNC(=O)C1(C)CCCN(Cc2noc(-c3ccccc3OC)n2)C1 (stereo not given)	.	.	-	.	.
COC(=O)c1cccc2c(C(=O)O)cc(-c3ccccc3)nc12	-	-	-	-	-
SMILES	SR-BI HDL uptake	SR-BI DiI-HDL act	Wnt bcat act	HSF-1 act	MITF act
CCC1CN(C(=O)N2CCC(C(=O)NCCc3ccc(OC)cc3OC)CC2)c2ccccc2O1 (stereo not given)	78.2	-	-	-	-
CCc1sc(C(=O)Nc2nccs2)cc1C	-	-	46.9	-	-
O=C(c1ccco1)N1N=C(c2ccccc2O)CC1c1cccs1 (stereo not given)	.	.	-	.	.
CCOC(=O)C1(NC(=O)C2(N3C(=O)c4ccccc4C3=O)CCCC2)CCCC1	-	-	-	.	-
CC(=O)NNc1[nH]c2c(c(=O)c1[N+](=O)[O-])c(=O)n(C)c(=O)n2C	-	68	-	-	-
CSc1cccc(NC(=O)/C=C/c2ccccc2)c1	73	-	-	74	.
O=[N+]([O-])c1ccc2oc(-c3ccccc3)nc2c1	-	-	-	-	-
COc1ccc2c(c1)CCc1c(C(=O)NCCCn3ccnc3)noc1-2	-	-	.	-	-
Cc1cc2oc(=O)cc(-c3ccccc3)c2c(C)c1-c1ccc(CO)cc1	75	-	-	.	-
N#CCc1c(C#N)c(N)nc(N2CCN(S(=O)(=O)c3ccccc3F)CC2)c1C#N	-	-	-	173	-
COc1cccc(-c2cc(C(=O)Nc3cc(C)n(Cc4ccc(Cl)cc4)n3)no2)c1	-	-	-	-	-
Cc1cc(CN(Nc2ccccc2)c2ccccc2)cc(C)n1	.	.	-	.	.
Cc1ccc(C)c(NC(=S)c2ccc3ccccc3n2)c1	-	-	-	-	-
O=S(=O)(c1ccc(Cl)c(NC(=S)N/N=C/c2c(F)cccc2F)c1)N1CCOCC1	-	-	-	-	-
O=S(=O)(c1ccc(Cl)s1)N1CCc2ccccc2C1	-	-	.	-	-
COCc1c(C(=O)Nc2nc(C)cs2)oc2ccccc12	-	-	-	-	-
CCOC(=O)C1(C)CCN1C(=O)c1ccc(SC(F)(F)F)cc1 (stereo not given)	.	.	-	.	.
CCOc1ccccc1/C=N/NC(=O)c1cccc(S(=O)(=O)N2CCOCC2)c1	82.1	-	-	-	-
O=C1C(=Cc2ccco2)CCC1=Cc1ccco1	-	-	-	.	-
c1ccc(-n2cc(CN3CCCC3)c(-c3ccc4c(c3)OCO4)n2)cc1	-	-	-	55.1	-
Cc1ccccc1-c1cccc([C@@H]2C[C@H]3[C@H](CON3C)CN2Cc2ccccc2)c1	.	.	-	.	-
CCC(C)N(Cc1ccc(OC)cc1OC)S(=O)(=O)c1cc(Br)ccc1Br (stereo not given)	.	.	-	.	.
CCOC(=O)[C@]12CCC=C1N(Cc1ccc3c(c1)OCO3)C(=O)[C@H](CC(=O)N1CCC(c3ccccc3)CC1)C2	.	.	-	.	.
Cc1ccc(C=Nc2ccccc2C(N)=O)cc1	-	-	.	66	-
COc1ccc(/C=N/NC(=O)c2nnn(-c3nonc3N)c2-c2cccc(OC)c2)cc1	-	-	-	-	-
SMILES	SR-BI HDL uptake	SR-BI DiI-HDL act	Wnt bcat act	HSF-1 act	MITF act
COc1ccc(-c2csc(N(Cc3ccco3)C(=O)c3cccs3)n2)cc1	.	.	41	-	-
COc1cccc(/C=C/c2ccncc2)c1OC	-	-	-	-	-
Cc1cc(NC(=O)CS(=O)c2cn(Cc3cccc(Cl)c3)c3ccccc23)no1 (stereo not given)	.	.	-	.	.
COC(=O)c1ccc(COc2ccccc2/C=C(\C#N)C(=O)Nc2c(C)cccc2C)cc1	-	-	-	148	-
CC(=O)c1cccc(NC(=O)/C=C/c2ccc(S(=O)(=O)N3CCOCC3)cc2)c1	72	-	-	.	-
Cc1cc(C)c(C#N)c(OCC(=O)c2ccc(Br)cc2)n1	-	-	.	-	-
Oc1ccc(N=Cc2ccc(OCc3ccccc3)cc2)cc1	-	-	-	65	-
O=C(COC(=O)c1ccccc1F)Nc1ccc2c(c1)OCCO2	-	-	41	.	-
COC(=O)[C@@]1(C(C)C)N=C(c2cc(OC)c(OC)c(OC)c2)[C@]2(O1)C(=O)N(C)c1ccc(Cl)cc12	.	.	-	.	.
NC(=O)c1ccc(N=Nc2c(-c3ccccc3)[nH]n(-c3ccccc3)c2=O)cc1	.	.	-	-	.
